Assay results reported in ChEMBL document CHEMBL4431336, “Ligand-based virtual screen for the discovery of novel M5 inhibitor chemotypes” (Bioorg Med Chem Lett, 2016).
Activity calls are given as the source filed them. The calls are words filed in the database; no cut-off is given here.

Assays:
[1] = molecular target: T1, Muscarinic acetylcholine receptor M5 (Homo sapiens) (UniProt P08912); assay: Antagonist activity at human muscarinic M5 receptor assessed as inhibition of acetylcholine-induced calcium response at 10 uM; assay type: functional
T1 sequence (whole entry): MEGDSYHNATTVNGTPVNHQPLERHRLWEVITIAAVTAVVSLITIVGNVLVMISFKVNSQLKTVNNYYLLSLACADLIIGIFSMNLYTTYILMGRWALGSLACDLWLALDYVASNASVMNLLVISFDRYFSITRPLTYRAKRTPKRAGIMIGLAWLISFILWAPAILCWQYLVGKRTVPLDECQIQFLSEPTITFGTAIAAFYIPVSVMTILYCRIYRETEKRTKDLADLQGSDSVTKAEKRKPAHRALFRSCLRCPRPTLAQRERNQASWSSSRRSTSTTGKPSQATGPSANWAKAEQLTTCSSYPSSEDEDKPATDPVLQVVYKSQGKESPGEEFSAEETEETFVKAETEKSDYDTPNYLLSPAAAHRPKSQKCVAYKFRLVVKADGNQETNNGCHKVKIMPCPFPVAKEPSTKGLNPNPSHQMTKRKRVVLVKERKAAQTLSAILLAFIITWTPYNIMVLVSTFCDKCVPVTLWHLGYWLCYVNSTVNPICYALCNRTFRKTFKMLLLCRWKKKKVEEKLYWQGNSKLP
How it was run: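 Single-point functional assay in hM5 cells challenged with an EC80 of ACh, compound at 10 μM. Result is % inhibition, averaged from three determinations.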

[2] = molecular target: T2, Muscarinic acetylcholine receptor M5 (Homo sapiens, UniProt P08912); assay: Antagonist activity at human muscarinic M5 receptor assessed as inhibition of acetylcholine-induced calcium response; assay type: functional
T2 sequence (P08912 whole entry): T1 sequence (whole entry)
How it was run: (§1)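 Concentration–response curves (10-point) run in cells expressing human M1, M2, M3, M4 or M5 receptors, n=3. IC50 comes from the curves, with pIC50 also reported. The residual ACh response at 30 μM is given as % ACh min (mean±SEM).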

[3] = molecular target: T1, Muscarinic acetylcholine receptor M5 (Homo sapiens); assay: Antagonist activity at human muscarinic M5 receptor assessed as inhibition of acetylcholine-induced calcium response at 30 uM; assay type: functional; how it was run: as §1
[4] = molecular target: T3, Muscarinic acetylcholine receptor M1 (Homo sapiens, UniProt P11229); assay: Antagonist activity at human muscarinic M1 receptor assessed as inhibition of acetylcholine-induced calcium response; assay type: functional; how it was run: as §1
T3 sequence (P11229 whole entry): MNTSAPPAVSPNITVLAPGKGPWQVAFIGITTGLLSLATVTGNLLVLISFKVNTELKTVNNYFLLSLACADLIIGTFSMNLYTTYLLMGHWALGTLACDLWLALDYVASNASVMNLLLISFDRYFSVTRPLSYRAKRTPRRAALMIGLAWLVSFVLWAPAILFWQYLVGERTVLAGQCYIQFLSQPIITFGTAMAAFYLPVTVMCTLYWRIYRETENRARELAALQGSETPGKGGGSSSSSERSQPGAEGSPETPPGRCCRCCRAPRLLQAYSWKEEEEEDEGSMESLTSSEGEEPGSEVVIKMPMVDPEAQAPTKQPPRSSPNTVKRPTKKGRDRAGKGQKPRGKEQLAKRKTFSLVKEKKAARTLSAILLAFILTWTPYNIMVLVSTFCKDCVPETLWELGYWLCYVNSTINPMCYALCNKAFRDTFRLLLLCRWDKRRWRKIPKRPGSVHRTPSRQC

[5] = molecular target: T4, Muscarinic acetylcholine receptor M2 (Homo sapiens, UniProt P08172); assay: Antagonist activity at human muscarinic M2 receptor assessed as inhibition of acetylcholine-induced calcium response; assay type: functional; how it was run: as §1
T4 sequence (P08172 whole entry): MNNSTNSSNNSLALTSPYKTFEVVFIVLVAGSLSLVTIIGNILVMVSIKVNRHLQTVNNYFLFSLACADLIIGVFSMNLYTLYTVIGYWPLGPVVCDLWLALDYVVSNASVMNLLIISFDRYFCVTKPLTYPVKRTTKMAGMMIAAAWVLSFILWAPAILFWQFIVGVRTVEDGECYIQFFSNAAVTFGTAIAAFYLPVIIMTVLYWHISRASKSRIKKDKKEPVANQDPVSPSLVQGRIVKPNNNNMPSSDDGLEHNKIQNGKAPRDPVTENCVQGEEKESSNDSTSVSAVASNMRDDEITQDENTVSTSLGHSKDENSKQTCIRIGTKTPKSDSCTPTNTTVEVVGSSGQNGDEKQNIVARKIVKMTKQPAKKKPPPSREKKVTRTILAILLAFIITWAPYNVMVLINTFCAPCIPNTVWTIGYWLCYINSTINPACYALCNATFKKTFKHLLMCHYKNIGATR

[6] = molecular target: T5, Muscarinic acetylcholine receptor M4 (Homo sapiens, UniProt P08173); assay: Antagonist activity at human muscarinic M4 receptor assessed as inhibition of acetylcholine-induced calcium response; assay type: functional; how it was run: as §1
T5 sequence (P08173 whole entry): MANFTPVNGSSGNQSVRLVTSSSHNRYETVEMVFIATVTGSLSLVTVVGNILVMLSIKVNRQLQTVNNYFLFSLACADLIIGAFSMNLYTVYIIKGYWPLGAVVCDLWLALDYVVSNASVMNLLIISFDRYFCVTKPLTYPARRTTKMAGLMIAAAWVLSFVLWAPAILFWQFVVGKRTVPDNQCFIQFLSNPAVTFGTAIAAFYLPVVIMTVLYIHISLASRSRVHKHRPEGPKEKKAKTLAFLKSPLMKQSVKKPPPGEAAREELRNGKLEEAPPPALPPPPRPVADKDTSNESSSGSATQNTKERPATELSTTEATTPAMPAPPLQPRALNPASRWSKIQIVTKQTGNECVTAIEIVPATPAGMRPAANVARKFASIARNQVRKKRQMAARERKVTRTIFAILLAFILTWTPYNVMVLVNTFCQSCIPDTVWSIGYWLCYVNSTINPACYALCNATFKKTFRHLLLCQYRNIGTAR

[7] = molecular target: T6, Muscarinic acetylcholine receptor M3 (Homo sapiens, UniProt P20309); assay: Antagonist activity at human muscarinic M3 receptor assessed as minimum acetylcholine-induced calcium response at 30 uM; assay type: functional; design: scale not given: the % may be the effect or the level left; how it was run: as §1
Target sequence in this assay (P20309 whole entry, looked up): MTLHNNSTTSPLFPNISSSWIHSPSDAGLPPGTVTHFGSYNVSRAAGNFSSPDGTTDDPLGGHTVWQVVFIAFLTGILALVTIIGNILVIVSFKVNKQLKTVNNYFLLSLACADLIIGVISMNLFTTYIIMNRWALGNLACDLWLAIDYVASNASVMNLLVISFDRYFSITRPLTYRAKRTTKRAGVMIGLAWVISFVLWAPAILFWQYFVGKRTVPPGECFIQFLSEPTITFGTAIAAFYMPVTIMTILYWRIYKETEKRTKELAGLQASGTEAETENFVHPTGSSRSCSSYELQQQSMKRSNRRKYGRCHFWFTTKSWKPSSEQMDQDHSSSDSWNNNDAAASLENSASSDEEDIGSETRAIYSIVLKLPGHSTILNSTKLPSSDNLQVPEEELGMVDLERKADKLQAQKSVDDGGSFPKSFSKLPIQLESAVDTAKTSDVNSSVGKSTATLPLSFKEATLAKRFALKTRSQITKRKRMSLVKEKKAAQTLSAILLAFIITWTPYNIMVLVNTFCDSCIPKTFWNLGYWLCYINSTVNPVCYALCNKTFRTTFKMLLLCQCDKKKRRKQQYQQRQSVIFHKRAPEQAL

[8] = molecular target: T7, Muscarinic acetylcholine receptor M2 (Homo sapiens) (UniProt P08172); assay: Antagonist activity at human muscarinic M2 receptor assessed as minimum acetylcholine-induced calcium response at 30 uM; assay type: functional; design: scale not given: the % may be the effect or the level left; how it was run: as §1
T7 sequence (whole entry): T4 sequence (P08172 whole entry)

[9] = molecular target: T2, Muscarinic acetylcholine receptor M5; assay: Displacement of [3H]NMS from human muscarinic M5 receptor
How it was run: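 Competition binding against [3H]-N-methylscopolamine in membranes prepared from cells expressing human M5, n=3.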

[10] = molecular target: T1, Muscarinic acetylcholine receptor M5 (Homo sapiens); assay: Antagonist activity at human muscarinic M5 receptor assessed as minimum acetylcholine-induced calcium response at 10 uM; assay type: functional; design: scale not given: the % may be the effect or the level left
[11] = molecular target: T1, Muscarinic acetylcholine receptor M5 (Homo sapiens); assay: Antagonist activity at human muscarinic M5 receptor assessed as minimum acetylcholine-induced calcium response at 30 uM; assay type: functional; design: scale not given: the % may be the effect or the level left; how it was run: as §1
[12] = molecular target: T8, Muscarinic acetylcholine receptor M4 (Homo sapiens) (UniProt P08173); assay: Antagonist activity at human muscarinic M4 receptor assessed as minimum acetylcholine-induced calcium response at 30 uM; assay type: functional; design: scale not given: the % may be the effect or the level left; how it was run: as §1
T8 sequence (whole entry): T5 sequence (P08173 whole entry)

[13] = molecular target: T9, Muscarinic acetylcholine receptor M1 (Homo sapiens) (UniProt P11229); assay: Antagonist activity at human muscarinic M1 receptor assessed as minimum acetylcholine-induced calcium response at 30 uM; assay type: functional; design: scale not given: the % may be the effect or the level left; how it was run: as §1
T9 sequence (whole entry): T3 sequence (P11229 whole entry)

[14] = molecular target: T6, Muscarinic acetylcholine receptor M3; assay: Antagonist activity at human muscarinic M3 receptor assessed as inhibition of acetylcholine-induced calcium response; assay type: functional; how it was run: as §1
Target sequence in this assay (P20309 whole entry): as the sequence (P20309 whole entry, looked up) above

Row | inhibition [1] | IC50 ([2]; read-out: IC50) [µM] | Structure (SMILES) | other results
1 | 55% | > 10 | O=S(=O)(c1cc(F)c(F)c(F)c1)N1CCC2(CC1)OCCS2 | –
2 | – | > 10 | Cc1noc(C)c1CCc1nnc2scc(-c3ccc(Cl)cc3)n12 | inhibition [3]: 40%
3 | 27% | > 10 | Cn1cc(S(=O)(=O)N2CCC3(CC2)OCCS3)cn1 | –
4 | 83% | > 10 | O=S(=O)(c1ccc(F)c(Cl)c1)N1CCC2(CC1)OCCS2 | –
5 | 37% | > 10 | Cc1nn(C)c(C)c1S(=O)(=O)N1CCC2(CCCO2)CC1 | –
6 | 40% | > 10 | Cc1noc(C)c1S(=O)(=O)N1CCC2(CC1)OCCS2 | –
7 | inactive | – | Cc1nn(C)cc1S(=O)(=O)N1CCC2(CC1)OCCS2 | –
8 | inactive | – | Cn1cnc(S(=O)(=O)N2CCC3(CC2)OCCS3)c1 | –
9 | – | 5.16 | Fc1cc(F)cc(-c2nnc(Cc3nc(-c4ccc5c(c4)OCO5)no3)o2)c1 | Imax [1]: 70%; IC50 [4]: 2.8 µM; IC50 [5]: 0.93 µM; IC50 [6]: > 10 µM
10 | 83% | > 10 | Cc1c(S(=O)(=O)N2CCC3(CC2)OCCS3)cnn1C | –
11 | 86% | > 10 | Cc1nn(C)c(C)c1S(=O)(=O)N1CCC2(CC1)SCCS2 | –
12 | 62% | > 10 | O=S(=O)(c1cc(F)cc(F)c1)N1CCC2(CC1)OCCS2 | –
13 | – | 3.86 to 6.2 | Cc1nn(C)c(C)c1S(=O)(=O)N1CCC2(CC1)OCCS2 | Activity [7]: 55%; Imax [1]: 50 to 88%; Activity [8]: 37%; Ki [9]: 2.7 µM; IC50 [4]: > 10 µM; Activity [10]: 12.6%; Activity [11]: 16%; IC50 ([2]; read-out: pIC50 (converted)): 0.661 µM; Activity [12]: 55%; IC50 [5]: > 10 µM; Activity [13]: 61%; IC50 [6]: > 10 µM; IC50 [14]: > 10 µM
14 | 45% | > 10 | Cc1nn(C)c(C)c1S(=O)(=O)N1CCC2(CC1)OCCO2 | –
15 | – | 0.246 | COc1ccc([C@@]23c4ccccc4C(=O)N2CCN3C(=O)c2cc(F)c(F)c(F)c2)cc1C | IC50 [4]: > 30 µM; IC50 [5]: > 30 µM; IC50 [6]: > 30 µM; IC50 [14]: > 30 µM
16 | – | > 10 | CCN(C(=O)Cn1cc(-c2ccccc2)c(N2CCOCC2)n1)c1cccc(C)c1 | inhibition [3]: 40%
